Assay results reported in PMC3254186 (Frontiers in Pharmacology, 2011).

What was measured:
Format in all cases: cell-based
Kir1.1 (S44D) = target: T1, Kir1.1 (S44D) (Rattus norvegicus, UniProt P35560, S44D); assay: Tl+ flux assay, tetracycline-inducible Kir1.1-S44D T-REx-HEK-293 cells; settings: IC50 Kir1.1, Tl+ flux, mean ± SEM (n = 3)
T1 sequence (P35560 1-391 S44D): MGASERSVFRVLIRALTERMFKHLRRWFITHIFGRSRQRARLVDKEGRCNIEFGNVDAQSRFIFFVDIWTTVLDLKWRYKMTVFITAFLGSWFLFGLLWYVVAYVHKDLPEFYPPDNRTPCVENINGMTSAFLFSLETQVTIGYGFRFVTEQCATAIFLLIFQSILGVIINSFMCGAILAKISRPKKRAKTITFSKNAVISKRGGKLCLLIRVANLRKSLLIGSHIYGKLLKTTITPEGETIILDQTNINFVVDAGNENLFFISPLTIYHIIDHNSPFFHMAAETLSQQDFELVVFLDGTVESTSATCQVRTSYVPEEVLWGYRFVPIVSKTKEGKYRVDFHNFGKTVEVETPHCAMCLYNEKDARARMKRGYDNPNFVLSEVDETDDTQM
In short: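 Monoclonal C1 T-REx-HEK-293 Kir1.1-S44D cells were grown in DMEM with 10% FBS, penicillin/streptomycin, 5 μg/mL blasticidin S and 250 μg/mL hygromycin. Channel expression was induced overnight with tetracycline. Cells were loaded with FluoZin-2 and pre-treated with test compound from 1:3 serial dilutions. Extracellular Tl+ was then added and fluorescence imaged kinetically at 20–23°C. CRC, mean ± SEM, n = 3.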

wild type Kir7.1 = target: T2, wild type Kir7.1 (Homo sapiens, UniProt O60928); assay: Whole-cell patch clamp, wild type Kir7.1 in transfected HEK-293 cells
T2 sequence (O60928 1-360): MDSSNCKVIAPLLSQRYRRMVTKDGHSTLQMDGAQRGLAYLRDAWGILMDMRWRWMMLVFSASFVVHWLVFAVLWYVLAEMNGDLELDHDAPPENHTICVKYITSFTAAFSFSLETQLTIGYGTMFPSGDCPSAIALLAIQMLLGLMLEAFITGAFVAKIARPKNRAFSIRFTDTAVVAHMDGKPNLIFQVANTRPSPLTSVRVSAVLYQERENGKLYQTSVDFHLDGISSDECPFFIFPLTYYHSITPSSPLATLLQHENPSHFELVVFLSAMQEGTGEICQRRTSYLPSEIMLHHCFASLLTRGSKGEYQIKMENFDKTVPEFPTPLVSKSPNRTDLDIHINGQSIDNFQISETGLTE
In short: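 HEK-293 cells were transiently co-transfected with channel plus an EGFP marker (Lipofectamine). Pipette: 135 mM KCl, 2 mM MgCl2, 1 mM EGTA, 10 mM HEPES, 2 mM Na2ATP, pH 7.3. Bath: 135 mM NaCl, 5 mM KCl, pH 7.4; some runs used 50 mM KCl. Held at −75 mV and ramped −120 to 120 mV every 5 s, at 20–23°C. Test compound was bath-applied for 2–10 min, then 2 mM BaCl2. CRC n = 4–7. τ taken from the time course.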

Kir2.1 = target: T3, Kir2.1 (Homo sapiens, UniProt P63252); assay: Two-electrode voltage clamp in Xenopus oocytes, Kir2.1
T3 sequence (P63252 1-427): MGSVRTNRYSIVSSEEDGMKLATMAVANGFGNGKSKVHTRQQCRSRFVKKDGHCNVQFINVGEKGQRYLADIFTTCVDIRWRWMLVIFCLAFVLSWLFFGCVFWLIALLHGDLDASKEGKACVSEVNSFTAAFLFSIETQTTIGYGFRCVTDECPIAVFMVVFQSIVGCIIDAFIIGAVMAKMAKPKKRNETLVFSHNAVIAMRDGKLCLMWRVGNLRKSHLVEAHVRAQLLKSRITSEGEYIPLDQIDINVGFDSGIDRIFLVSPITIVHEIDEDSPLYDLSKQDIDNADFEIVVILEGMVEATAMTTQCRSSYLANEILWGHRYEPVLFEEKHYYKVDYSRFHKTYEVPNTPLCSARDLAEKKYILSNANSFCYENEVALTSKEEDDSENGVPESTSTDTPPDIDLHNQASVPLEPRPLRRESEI
In short: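 Stage V–VI Xenopus oocytes were defolliculated with 1 mg/mL collagenase and injected with 0.5–10 ng cRNA. They were kept at 16°C in modified L-15 for 24–72 h. Two-electrode voltage clamp at 20–23°C: held at −75 mV and stepped to −120 mV for 200 ms every 5 s, with current at −120 mV tracked over time. Test compound (50 μM) was perfused, then 2 mM Ba2+. Time constant of inhibition derived.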

- IC50 (Kir1.1 (S44D)): 10.8 ± 3.8 µM
- IC50 (wild type Kir7.1; IC50 Kir7.1, whole-cell patch clamp, wild type Kir7.1, HEK-293): ~1 µM
- effect on wild type Kir7.1 activity (wild type Kir7.1; whole-cell patch clamp, 10 μM, n = 4): near complete inhibition
- time constant for inhibition of Kir7.1 (wild type Kir7.1; whole-cell patch clamp, 30 μM, mean ± SEM, n = 4): 14 ± 2 s
- time constant (τ) of Kir2.1 inhibition (Kir2.1; TEVC oocytes, 50 μM, n = 4): 735 ± 85 s
- inhibition at 50 µM (Kir2.1; read-out: inhibition of Kir2.1): 30.2 ± 9.4%
Structure (SMILES): Cc1ccc(OCC(O)Cn2c(=N)n(Cc3ccccc3)c3ccccc32)cc1 (stereo not drawn) [Compound 1, 1-(3-benzyl-2-imino-2,3-dihydro-1H-benzo[d]imidazol-1-yl)-3-(p-tolyloxy)propan-2-ol]
